# Laboratory results taken from ChEMBL document CHEMBL5247575 (J Med Chem, 2018).
# System: Klebsiella pneumoniae
# Assay: Synergistic antibacterial activity against Klebsiella pneumoniae 935/1884 producing KPC-3 assessed as cefepime MIC at 4 ug/ml by broth microdilution method
# Type: functional
# Conditions: dose 4 µg/ml
row,Compound,MIC [µg/mL]
1,O.O=C(NC1CCNCC1)[C@@H]1CC[C@@H]2CN1C(=O)N2OS(=O)(=O)O [RELEBACTAM],≤ 0.12

# System: Bacteria
# Assay: Inhibition of bacteria PDC-3 assessed as half life using nitrocefin as substrate
# Conditions: not given
row,Compound,T1/2 [min]
1,O.O=C(NC1CCNCC1)[C@@H]1CC[C@@H]2CN1C(=O)N2OS(=O)(=O)O [RELEBACTAM],12.8

# System: Pseudomonas aeruginosa
# Assay: Synergistic antibacterial activity against Pseudomonas aeruginosa 715 assessed as cefepime MIC at 4 ug/ml by broth microdilution method
# Type: functional
# Conditions: dose 4 µg/ml
row,Compound,MIC [µg/mL]
1,O.O=C(NC1CCNCC1)[C@@H]1CC[C@@H]2CN1C(=O)N2OS(=O)(=O)O [RELEBACTAM],16

# System: Escherichia coli
# Assay: Synergistic antibacterial activity against Escherichia coli DH10B transfected with pBC SK (-) KPC-2 assessed as cefepime MIC at 4 ug/ml by broth microdilution method
# Type: functional
# Conditions: dose 4 µg/ml
row,Compound,MIC [µg/mL]
1,O.O=C(NC1CCNCC1)[C@@H]1CC[C@@H]2CN1C(=O)N2OS(=O)(=O)O [RELEBACTAM],≤ 0.12

# System: Escherichia coli
# Assay: Synergistic antibacterial activity against Escherichia coli DH10B transfected with pBC SK (-) KPC-3 assessed as cefepime MIC at 4 ug/ml by broth microdilution method
# Type: functional
# Conditions: dose 4 µg/ml
row,Compound,MIC [µg/mL]
1,O.O=C(NC1CCNCC1)[C@@H]1CC[C@@H]2CN1C(=O)N2OS(=O)(=O)O [RELEBACTAM],≤ 0.12

# System: Klebsiella pneumoniae
# Assay: Synergistic antibacterial activity against Klebsiella pneumoniae 901/1860 producing KPC-3 assessed as cefepime MIC at 4 ug/ml by broth microdilution method
# Type: functional
# Conditions: dose 4 µg/ml
row,Compound,MIC [µg/mL]
1,O.O=C(NC1CCNCC1)[C@@H]1CC[C@@H]2CN1C(=O)N2OS(=O)(=O)O [RELEBACTAM],≤ 0.12

# System: Klebsiella pneumoniae
# Assay: Antibacterial activity against Klebsiella pneumoniae jefferson 1775 producing OXA-48 by broth microdilution method
# Type: functional
# Conditions: not given
row,Compound,MIC [µg/mL]
1,O.O=C(NC1CCNCC1)[C@@H]1CC[C@@H]2CN1C(=O)N2OS(=O)(=O)O [RELEBACTAM],> 16

# System: Acinetobacter baumannii
# Assay: Synergistic antibacterial activity against Acinetobacter baumannii PR440 producing OXA-23/24/40 assessed as meropenem MIC at 4 ug/ml by broth microdilution method
# Type: functional
# Conditions: dose 4 µg/ml
row,Compound,MIC [µg/mL]
1,O.O=C(NC1CCNCC1)[C@@H]1CC[C@@H]2CN1C(=O)N2OS(=O)(=O)O [RELEBACTAM],> 16

# System: Acinetobacter baumannii
# Assay: Synergistic antibacterial activity against Acinetobacter baumannii PR408 producing OXA-24/40 assessed as meropenem MIC at 4 ug/ml by broth microdilution method
# Type: functional
# Conditions: dose 4 µg/ml
row,Compound,MIC [µg/mL]
1,O.O=C(NC1CCNCC1)[C@@H]1CC[C@@H]2CN1C(=O)N2OS(=O)(=O)O [RELEBACTAM],> 16

# System: Escherichia coli
# Assay: Synergistic antibacterial activity against Escherichia coli DH10B transfected with pBR322-catI-KPC-2 assessed as meropenem MIC at 4 ug/ml by broth microdilution method
# Type: functional
# Conditions: dose 4 µg/ml
# In short: (§1)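 Broth microdilution per CLSI guidelines, using custom frozen panels. […] Each partner drug was also tested alone. MICs were run in triplicate and the modal value is reported.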
row,Compound,MIC [µg/mL]
1,O.O=C(NC1CCNCC1)[C@@H]1CC[C@@H]2CN1C(=O)N2OS(=O)(=O)O [RELEBACTAM],≤ 0.12

# System: Acinetobacter baumannii
# Assay: Synergistic antibacterial activity against Acinetobacter baumannii PR448 producing OXA-23 assessed as meropenem MIC at 4 ug/ml by broth microdilution method
# Type: functional
# Conditions: dose 4 µg/ml
row,Compound,MIC [µg/mL]
1,O.O=C(NC1CCNCC1)[C@@H]1CC[C@@H]2CN1C(=O)N2OS(=O)(=O)O [RELEBACTAM],> 16

# System: Escherichia coli
# Assay: Synergistic antibacterial activity against Escherichia coli DH10B transfected with pBC SK (-) KPC-2 assessed as meropenem MIC at 4 ug/ml by broth microdilution method
# Type: functional
# Conditions: dose 4 µg/ml
row,Compound,MIC [µg/mL]
1,O.O=C(NC1CCNCC1)[C@@H]1CC[C@@H]2CN1C(=O)N2OS(=O)(=O)O [RELEBACTAM],≤ 0.12

# System: Klebsiella pneumoniae
# Assay: Synergistic antibacterial activity against Klebsiella pneumoniae CAV 1636 producing OXA-181 assessed as meropenem MIC at 4 ug/ml by broth microdilution method
# Type: functional
# Conditions: dose 4 µg/ml
row,Compound,MIC [µg/mL]
1,O.O=C(NC1CCNCC1)[C@@H]1CC[C@@H]2CN1C(=O)N2OS(=O)(=O)O [RELEBACTAM],16

# System: Pseudomonas aeruginosa
# Assay: Synergistic antibacterial activity against Pseudomonas aeruginosa 715 assessed as meropenem MIC at 4 ug/ml by broth microdilution method
# Type: functional
# Conditions: dose 4 µg/ml
row,Compound,MIC [µg/mL]
1,O.O=C(NC1CCNCC1)[C@@H]1CC[C@@H]2CN1C(=O)N2OS(=O)(=O)O [RELEBACTAM],16

# System: Pseudomonas aeruginosa
# Assay: Synergistic antibacterial activity against Pseudomonas aeruginosa 795 assessed as meropenem MIC at 4 ug/ml by broth microdilution method
# Type: functional
# Conditions: dose 4 µg/ml
row,Compound,MIC [µg/mL]
1,O.O=C(NC1CCNCC1)[C@@H]1CC[C@@H]2CN1C(=O)N2OS(=O)(=O)O [RELEBACTAM],8

# System: Klebsiella pneumoniae
# Assay: Synergistic antibacterial activity against Klebsiella pneumoniae 977/1916 producing KPC-3 assessed as meropenem MIC at 4 ug/ml by broth microdilution method
# Type: functional
# Conditions: dose 4 µg/ml
row,Compound,MIC [µg/mL]
1,O.O=C(NC1CCNCC1)[C@@H]1CC[C@@H]2CN1C(=O)N2OS(=O)(=O)O [RELEBACTAM],≤ 0.12

# System: Klebsiella pneumoniae
# Assay: Synergistic antibacterial activity against Klebsiella pneumoniae CAV 1543 producing OXA-48 assessed as meropenem MIC at 4 ug/ml by broth microdilution method
# Type: functional
# Conditions: dose 4 µg/ml
row,Compound,MIC [µg/mL]
1,O.O=C(NC1CCNCC1)[C@@H]1CC[C@@H]2CN1C(=O)N2OS(=O)(=O)O [RELEBACTAM],8

# System: Klebsiella pneumoniae
# Assay: Synergistic antibacterial activity against Klebsiella pneumoniae jefferson 1775 producing OXA-48 assessed as meropenem MIC at 4 ug/ml by broth microdilution method
# Type: functional
# Conditions: dose 4 µg/ml
row,Compound,MIC [µg/mL]
1,O.O=C(NC1CCNCC1)[C@@H]1CC[C@@H]2CN1C(=O)N2OS(=O)(=O)O [RELEBACTAM],2

# System: Acinetobacter baumannii
# Assay: Synergistic antibacterial activity against Acinetobacter baumannii PR420 producing OXA-23/24/40 assessed as cefepime MIC at 4 ug/ml by broth microdilution method
# Type: functional
# Conditions: dose 4 µg/ml
row,Compound,MIC [µg/mL]
1,O.O=C(NC1CCNCC1)[C@@H]1CC[C@@H]2CN1C(=O)N2OS(=O)(=O)O [RELEBACTAM],> 16

# System: Klebsiella pneumoniae
# Assay: Synergistic antibacterial activity against Klebsiella pneumoniae 660/1568 producing KPC-3 assessed as meropenem MIC at 4 ug/ml by broth microdilution method
# Type: functional
# Conditions: dose 4 µg/ml
# In short: as §1
row,Compound,MIC [µg/mL]
1,O.O=C(NC1CCNCC1)[C@@H]1CC[C@@H]2CN1C(=O)N2OS(=O)(=O)O [RELEBACTAM],≤ 0.12
